This is an account of results in PubChem BioAssay AID651783 (The Scripps Research Institute Molecular Screening Center, 2012).

Structures are written as SMILES. Among all 2,400 compounds or so, about 2,000 (83%) were called active. The set was probably picked from earlier hits. Only a sample is shown. Values without a mark were called inactive.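 Rule for the calls: active = activation above a cutoff set at the run's mean compound activation plus 3 SD (cut at about 39% in these data); inactive = the rest.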

The target in this experiment is Trace amine-associated receptor 1 (Homo sapiens) (UniProt Q96RJ0). The experiment can be described thus: human TAAR1 agonists, retest of hits, confirmation, Fluo-8 calcium fluorescence, CHO RD-HGA16 cells (AID 651783).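 Note: promiscuous G-alpha-16 overexpression reroutes TAAR1 signalling from cAMP to calcium; peak fluorescence divided by basal pre-compound fluorescence per well; 0% = DMSO wells and 100% = phenethylamine at EC100.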 Conditions: CHO RD-HGA16 TAAR1, Fluo-8 calcium fluorescence; at 3 µM; hits give high values; scaled: DMSO 0%, maximal phenethylamine 100%. An outline of the steps: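 Test system: RD-HGA16 CHO cells co-expressing hTAAR1 and promiscuous Gα16. Doses: 3 µM single dose. Incubation: Fluo-8 loading 75 min 37 °C and 30 min RT. Technique: Fluo-8 calcium fluorescence, 5 s basal then 140 s kinetic read. Replication: each compound tested in triplicate.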
Trace amine-associated receptor 1 (Homo sapiens), sequence (Q96RJ0 whole entry, looked up): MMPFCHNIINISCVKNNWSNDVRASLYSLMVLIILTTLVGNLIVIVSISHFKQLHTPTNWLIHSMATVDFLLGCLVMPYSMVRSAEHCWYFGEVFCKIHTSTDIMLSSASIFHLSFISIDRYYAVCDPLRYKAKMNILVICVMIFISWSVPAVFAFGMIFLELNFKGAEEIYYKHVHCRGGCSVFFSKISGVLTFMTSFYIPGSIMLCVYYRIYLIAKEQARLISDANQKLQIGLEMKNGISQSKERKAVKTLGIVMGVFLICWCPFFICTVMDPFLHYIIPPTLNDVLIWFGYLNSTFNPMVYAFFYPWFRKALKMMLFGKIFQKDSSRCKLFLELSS
On to `O=C1CCCN2N=C(SCC(=O)Nc3ccc(Br)cc3)SC2=N1`, for which the activation was 55.6% (active).
Take `CCCSc1nc2c(c(=O)n(C)c(=O)n2C)n1Cc1ccc(C)cc1`: the activation was 61% (active).
For the compound `CCCCc1c(-c2ccc(Cl)cc2)ncn1CCc1ccccc1OC`, the activation was 81% (active).
As to `Cc1cc(C)c2cc(C#N)c(N3CCNCC3)nc2c1`, the activation is 90.6% (active).
In the case of `CCCCOc1ccc(CSC(=N)N)cc1[N+](=O)[O-]`, the activation is 48% (active).
As to `O=C1CCCC(O)=C1C=NCCc1ccccc1`, the activation is 74.5% (active).
Next, `CC(C)(C)CC(=O)Nc1nc(C(N)Cc2ccc(C(F)(F)F)cc2)cs1` (centres undefined): 99% (active); `Fc1ccc(NC(=S)N2CCc3[nH]c4ccccc4c3C2)cc1`: 32.8%; `Cc1ccc(O)c(NC(=S)NC(=O)COc2ccc(Br)cc2)c1`: 129% (active).
For `CC(Oc1ccc(Cl)cc1)C(=O)OCC(=O)Nc1ncc(Cl)cc1Cl` (centres undefined), the activation is 30.3%.
Take `COc1cccc(N(CC(=O)N2CCc3ccccc3C2)S(C)(=O)=O)c1`: the activation is 63.4% (active).
The result for `NC(=O)C1=C[C@H](c2csc3ccccc23)C[C@H](OCc2ccc(CO)cc2)O1` reads 58.4% (active); that for `CCC(c1nnnn1Cc1ccco1)N(CCc1ccccc1)Cc1cc2cccc(C)c2[nH]c1=O` (centres undefined), 50.2% (active).
The result for `Cc1ccc(Cl)cc1N1CCN(C(=O)c2cccc3c(=O)c(C)c(-c4ccccc4)oc23)CC1` reads 113% (active); that for `CCCCCC(=O)NC(=S)NNC(=O)c1ccc([N+](=O)[O-])cc1`, 113% (active).
Next, `NC(c1ccccc1)c1csc(NC(=O)Nc2cccc(C(F)(F)F)c2)n1` (centres undefined): 61.4% (active); `CCCc1cc(C(=O)Nc2ccc(C(=O)OC)cc2)cs1`: 1.29%.
On to `CCC(c1nnnn1Cc1ccco1)N(CCc1ccccc1)Cc1cc2ccc(OC)cc2[nH]c1=O` (centres undefined), for which the activation is 30.9%.
Regarding `c1ccc2c(c1)C(=NC1CCCCC1)NC2=NC1CCCCC1`, the activation is 90.4% (active).
Next, `O=c1cnnc(Nc2ccccc2)[nH]1`: 80.2% (active); `COc1ccc(C(=O)NC(=S)NNC(=O)CCc2ccccc2)cc1`: 115% (active).
Next, `C[C@H](NC(=O)c1ccccc1)C(=O)OCC(=O)c1c[nH]c2ccccc12`: 79.6% (active).
On to `CCCn1c(O)c(CN2CCCC(C)C2)c(C)c(C#N)c1=O` (centres undefined), for which the activation was 85% (active).
In the case of `Oc1ccc2ccc3cccc[n+]3c2c1`, the activation is 60.5% (active).
On to `c1ccc(Nc2nc(N3CCOCC3)c3ccccc3n2)cc1`, for which the activation is 93.8% (active).
In the case of `O=C(NCCc1ccccc1)C(=O)NCC1OCCN1S(=O)(=O)c1cccs1` (centres undefined), the activation was 70.4% (active).
With `O=C(Cc1ccc(Cl)cc1)NC(=S)Nc1ccccc1O`, the activation is 134% (active).
In the case of `COc1cc(OC)cc(C(=O)N[C@H](C(=O)OCC(=O)NC(C)c2ccccc2)C(C)C)c1` (some centres undefined), the activation is 41.1% (active).
For `CC(=O)Nc1ccccc1Sc1ccc2c3c(cccc13)C(=O)N(c1ccc(C)cc1)C2=O`, the activation was -2.82%.
The result for `Cc1ccn2c(=O)c(C(=O)NCCC3=CCCCC3)c(O)nc2c1` reads 106% (active); that for `Cc1cccc(NC(=O)C(C)N2C(=O)C3C4CC(C(Br)C4Br)C3C2=O)c1` (centres undefined), 33.9%.
`S=C(NCCc1ccccc1)N1CCn2cccc2C1c1ccncc1` (centres undefined): the activation was 95% (active).
Next, `CCC(C(=O)Nc1ccc(C(C)C)cc1)c1ccccc1` (centres undefined): 114% (active); `COC(=O)c1[nH]c2cccc(C)c2c1NC(=O)CN1CCCc2ccccc21`: 68.9% (active).
As for `COc1ccc(NC(=O)C(=O)NCC(c2ccco2)N2CCc3ccccc3C2)cc1` (centres undefined), the activation was 40.5% (active).
Regarding `C#CCOc1ccc(/C=C2/C(=O)NN(c3ccccc3)C2=O)cc1OC`, the activation is 88% (active).
As to `CCCCCCCCCCOC(=O)Cn1c(COc2ccc(C)cc2)[n+](C)c2ccccc21`, the activation was 109% (active).
In the case of `CCc1ccccc1S(=O)(=O)Cc1ccc(C(=O)NCCc2ccccc2)o1`, the activation was 78.3% (active).
In the case of `O=C(CSc1nc(-c2ccco2)cc(C(F)(F)F)n1)NCc1cccs1`, the activation was -0.49%.
As to `COc1ccc(C(=O)CN2C(=O)NC(C)(c3ccc(C)cc3)C2=O)cc1OC` (centres undefined), the activation is 46.6% (active).
The result for `O=C(c1noc2c1CCCC2)N1CCc2ccccc2C1` reads 68% (active).
Turning to `COCCCn1c(Cc2csc(Nc3cccc(Cl)c3)n2)nnc1SCC(=O)OC1CCCCC1`, the activation was -1.89%.
As to `NC[C@H](Cc1ccccc1)NCCc1cc(C(F)(F)F)cc(C(F)(F)F)c1`, the activation was 55.9% (active).
Regarding `O=C(CCCN=C1NS(=O)(=O)c2ccccc21)OCC(=O)c1ccc(F)c(F)c1`, the activation was 83.8% (active).
Consider `c1ccc2c(c1)OCC(CNc1ncnc3nc[nH]c13)O2` (centres undefined), for which the activation was 210% (active).
For `S=C(Nc1ccc(Br)cc1)NC1CCN(Cc2ccccc2)CC1`, the activation is 62.4% (active).
Consider `Cn1c(=O)c(=O)n(C)c2cc(S(=O)(=O)NCCc3ccccc3)ccc21`, for which the activation is 98.3% (active).
On to `CN(C)c1ccc(/C=C2\NC(=S)N(Cc3ccccc3)C2=O)cc1`, for which the activation is 51.1% (active).
Turning to `CCCCCc1c(-c2cccc(Br)c2)ncn1CCc1ccccc1OC`, the activation is 37.5% (active).
For `Cc1cc2nc3c(=O)[nH]c(=O)nc-3n(C[C@H](O)[C@H](O)[C@H](O)CO)c2cc1C`, the activation was 121% (active).
As to `COc1ccc(CC(N)c2csc(NC(=O)Cc3ccccc3)n2)cc1` (centres undefined), the activation was 57.8% (active).
With `OC(CNCCc1ccc(Cl)cc1Cl)COc1ccccc1` (centres undefined), the activation is 87.4% (active).
As to `Cc1ccc(Sc2cc(N3CCOCC3)nc(-c3ccccc3)n2)cc1`, the activation is 19.1%.
For the compound `COc1ccc(C(=O)NC(=S)NNC(=O)c2c(-c3ccccc3)noc2C)cc1`, the activation was 93% (active).
For `CC(NC(=O)c1cc(-c2ccccc2)on1)c1ccccc1` (centres undefined), the activation was 66.5% (active).
Take `O=Cc1c(NCCc2cccc(F)c2)c2ccccc2[nH]c1=O`: the activation is 78.3% (active).
In the case of `COc1ccc(C(N)c2csc(NC(=O)Nc3cccc(C(F)(F)F)c3)n2)cc1` (centres undefined), the activation was 45.9% (active).
As for `Nc1c(C(=O)c2cccs2)sc2nsc(SCCN3CCCCC3)c12`, the activation is 85% (active).
On to `Cc1ccc(S(=O)(=O)N(CC(=O)N2CCc3ccccc3C2)c2cccc(Cl)c2)cc1`, for which the activation is 56.1% (active).
For `O=C(/C=C/[C@H]1O[C@@H](n2cnc3c(NC(=O)c4ccccc4)ncnc32)[C@H](O)[C@@H]1O)NCc1ccccc1`, the activation was 0.79%.
Regarding `O=C(N[C@H](C(=O)N1CCC[C@H]1C(=O)NCCc1ccccc1Cl)c1ccccc1)c1ccccc1`, the activation is 83.6% (active).
As to `S=C(NCCCc1cnc[nH]1)NCCCN(Cc1ccc(Cl)c(Cl)c1)c1ccc(Br)cn1`, the activation was 58% (active).
As for `Cc1c(CNCCc2ccccc2)c(C(=O)O)c(C)n1-c1ccccc1`, the activation is 88.8% (active).
The result for `CCCCCc1c(-c2ccc(OC)c(OC)c2)ncn1CCc1ccccc1OC` reads 98.3% (active); that for `O=C(Nc1ccncc1)Nc1ccc(F)cc1`, 83.6% (active); that for `COc1ccc2c(c1)OC(O)(C(F)(F)C(F)F)CC2=O` (centres undefined), 38.7% (active).
Take `CCN(CC)c1ccc2oc(=O)c(C)nc2c1`: the activation was 34.1%.
Next, `CCOc1ccc(Br)cc1CSC(=N)N`: 73.8% (active); `COc1ccc2cc(-c3[nH]ncc3CNCCn3nc(C)cc3C)ccc2c1`: 57.6% (active); `CCCCc1c(-c2ccc(Br)cc2)ncn1CCc1ccccc1OC`: 68.2% (active).
Next, `Cc1ccc(NC(=O)CCN2CCc3ccccc3C2)cc1`: 88.5% (active).
For `CC(Oc1ccc2ccccc2c1)C(=O)NNC(=S)NC(=O)c1ccco1` (centres undefined), the activation was 76% (active).
Next, `c1ccc(C2CNCc3c2ccc2ccccc32)cc1` (centres undefined): 88.2% (active); `CC(=O)Oc1ccc(Cn2c(C)c(C(=O)NCc3ccc(C#N)cc3)sc2=O)cc1`: 113% (active).
The result for `O=C(Nc1cccc(NC(=O)c2ccc(Br)cc2)c1)c1ccccc1` reads 5.69%.
The result for `CCCOc1ccc(-c2c(C(=O)N/N=C/c3ccco3)nnn2-c2nonc2N)cc1` reads 73.1% (active); that for `Nc1nonc1-n1nnc(C(=O)N/N=C/c2ccc(Cl)cc2)c1-c1ccc2c(c1)OCO2`, 142% (active); that for `CCCCCc1c(Cc2ccccc2)ncn1CCc1ccccc1OC`, 84.3% (active).
Take `Cc1onc(-c2ccccc2)c1C(=O)NNC(=S)NC(=O)c1ccc(F)cc1`: the activation is 127% (active).
The result for `O=C(Nc1ccc(F)cc1)Nc1nnc([C@H]2C[C@H](O)[C@@H](CO)O2)s1` reads 52.9% (active); that for `O=[N+]([O-])c1cc(S(=O)(=O)NCCc2ccccn2)ccc1Cl`, 76.4% (active).
Turning to `Nc1nnn(CC(=O)N/N=C/c2ccccc2)n1`, the activation is 61.6% (active).
As to `COc1cc(OC)c(-n2cc(-c3ccc(Cl)cc3)[nH]c2=O)cc1Cl`, the activation was 117% (active).
Turning to `CN(C)CCCN(C(=O)c1ccc(S(=O)(=O)N2CCCCCC2)cc1)c1nc2ccc(Br)cc2s1`, the activation was 44% (active).
Consider `COc1ccc(C(=O)NNC(=S)NC(=O)c2ccccc2)cc1`, for which the activation was 127% (active).
The result for `CN(C)CCCN(C(=O)c1ccc(S(=O)(=O)N2CCCc3ccccc32)cc1)c1nc2ccc(F)cc2s1` reads 62.2% (active); that for `CCCc1ccc(OCC(=O)NNC(=S)NC(=O)c2ccco2)cc1`, 93.8% (active); that for `COc1cccc(-c2cnc(OC(C)(C)C)nc2OC(C)(C)C)c1`, 38.6% (active).
In the case of `NC(Cc1ccccc1)c1csc(Nc2cc(Oc3ccccc3)ncn2)n1` (centres undefined), the activation is 87% (active).
The result for `O=C1C=C(c2ccc(Cl)cc2)C(=O)N1Nc1ccccc1` reads 58.5% (active).
Take `Nc1c(NCCc2ccccc2)c2ccccc2oc1=O`: the activation was 70.5% (active).
As for `Cc1ccccc1-c1nc(CS(=O)(=O)CC(=O)N2CCc3ccccc3C2)c(C)o1`, the activation was 68.7% (active).
For the compound `CCc1ccc(-c2nn(-c3ccccc3)cc2CSC(=N)N)cc1`, the activation is 58.1% (active).
On to `N#Cc1ccc(OCCCN2CCC(C(O)(c3ccccc3)c3ccccc3)CC2)c(F)c1`, for which the activation is 36.6%.
Consider `CCc1c(-c2ccccc2OC)ncn1CCc1ccccc1OC`, for which the activation is 82.6% (active).
Turning to `CCCCC(=O)NNC(=S)NC(=O)C(c1ccccc1)c1ccccc1`, the activation is 152% (active).
Regarding `O=C(O)C1C2C=CC(O2)C1C(=O)NCCc1cccc(Cl)c1` (centres undefined), the activation is 101% (active).
With `Cc1cc(=O)oc2c(C)c(OCC(=O)NCCN3CCOCC3)ccc12`, the activation is 2.28%.
As for `CN(C(=O)CN(CCO)CC(=O)N(C)C(C)(C)Cc1ccccc1)C(C)(C)Cc1ccccc1`, the activation was 101% (active).
With `COc1ccc(Cl)cc1C(=O)NNC(=S)NC(=O)/C=C/c1ccco1`, the activation is 108% (active).
For `Cc1ccccc1NC(=S)NC(=O)Cc1ccc(Cl)cc1`, the activation is 85.2% (active).
Turning to `COc1ccc(OC)c(NC(=S)N2CCc3ccccc3C2)c1`, the activation was 87.5% (active).
Next, `Nc1cccc2c1C(=O)N(Cc1nnc(-c3ccccc3Br)o1)C2=O`: 100% (active); `Nc1cc(OC(=O)c2ccccc2Br)nn1S(=O)(=O)c1ccccc1`: 59.1% (active); `CSc1nc(N)c(C#N)c(-c2ccccc2Cl)c1C#N`: 58.5% (active).
As for `CCOC(=O)Cc1csc(NC(=O)Nc2ccccc2)n1`, the activation was 60.1% (active).
The result for `c1ccc(-c2csc(N3CCc4ccccc4C3)n2)cc1` reads 81.8% (active); that for `COc1ccc(OC)c(C(c2nnnn2C(C)(C)C)N2CCc3ccccc3C2)c1` (centres undefined), 66.7% (active); that for `CCCC1CCC(=NNC(=S)NCCc2ccccc2)CC1` (centres undefined), 73.7% (active).
Regarding `O=C(COC(=O)Cc1ccccc1F)NCCc1ccccc1`, the activation is 73% (active).
For the compound `O=C(NNC(=S)NC(=O)c1cn(-c2ccccc2)nc1-c1ccccc1)c1ccncc1`, the activation is 103% (active).
On to `O=C(Nc1ccccc1)Nc1nnc(COc2ccccc2F)s1`, for which the activation is 71.7% (active).
For `O=C(NCCc1ccccc1)/C(=C\c1ccc([N+](=O)[O-])cc1)NC(=O)c1ccccc1`, the activation is 34.4%.
In the case of `O=C(Nc1ccc(Cl)cc1)N1CCc2[nH]c3ccccc3c2C1`, the activation was 21.7%.
